# From ChEMBL document CHEMBL1131482 (J Med Chem, 1998)
# What was measured:
# Mus musculus [1] = assay: MNTD:Maximal nontoxic dose of the compound, done on mouse; sc; format: functional
# Outline: (§1)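 Male Swiss-Webster mice dosed sc. The value is the highest dose causing no visible behavioural change (tremors, convulsions, hypomotility etc.), so that treated mice could not be told apart from untreated ones. Behaviour was scored by the Irwin method in groups of at least 10 animals.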
# Mus musculus [2] = assay: MAD: minimal dose able to induce a statistically significant increase of the pain threshold, done on mouse; sc; format: functional
# Outline: (§2)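 Mouse hot plate test (52.5 ± 0.1 °C, 45 s cutoff) after sc dosing, in male Swiss-Webster mice. The value is the lowest dose giving a statistically significant rise in pain threshold. Dunnett's two-tailed test compared treated mice at maximum reaction time with pretest time, P < 0.05.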
# Mus musculus [3] = assay: Licking latency was measured after 15 min treatment (at dose=25 mg/kg) by using mouse hot plate test (*P<0.01); format: functional
# Outline: (§3)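 Male Swiss-Webster mice (22-28 g), 23 ± 1 °C, 12-h light/dark cycle, food and water ad libitum. Hot plate at 52.5 ± 0.1 °C with licking latency as read-out and 45 s cutoff. Mice with pre-drug latency below 12 or over 18 s were rejected. Compounds given sc, 5-12 mice per test. Significance was assessed by Dunnett's two-tailed test, P < 0.05.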
# Mus musculus [4] = assay: Licking latency was measured after 15 min treatment (at dose=10 mg/kg) by using mouse hot plate test; format: functional; outline: as §3
# Mus musculus [5] = assay: Licking latency was measured after 45 min treatment (at dose=10 mg/kg) by using mouse hot plate test; format: functional; outline: as §3
# Mus musculus [6] = assay: Licking latency was measured after 45 min treatment (at dose=25 mg/kg) by using mouse hot plate test (*P<0.05); format: functional; outline: as §3
# Mus musculus [7] = assay: Licking latency was measured before treatment (at dose=10 mg/kg) by using mouse hot plate test; format: functional; outline: as §3
# Mus musculus [8] = assay: Licking latency was measured before treatment (at dose=25 mg/kg) by using mouse hot plate test; format: functional; outline: as §3
# Mus musculus [9] = assay: Licking latency was measured after 30 min treatment (at dose=10 mg/kg) by using mouse hot plate test; format: functional; outline: as §3
# Mus musculus [10] = assay: Licking latency was measured after 30 min treatment (at dose=25 mg/kg) by using mouse hot plate test(*P<0.05); format: functional; outline: as §3
# Mus musculus [11] = species on record: Mus musculus; assay: Analgesic efficacy is expressed as percentage of that epibatidine, done on mouse.; format: functional
# Mus musculus [12] = species on record: Mus musculus; assay: Analgesic efficacy is expressed as percentage of that morphine, done on mouse.; format: functional
# IMR-32 [13] = assay: Cholinergic interactions was measured with FLIPR device on cells of IMR-32 human neuroblastoma clonal line and given as Intrinsic activity; format: functional
# Outline: (§4)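 Cells were plated on poly(ethylenimine)-coated plates and used about 72 h later. Loading was Fluo-3 AM for 1 h at 37 °C, followed by washes in Hepes-salts buffer, pH 7.4. FLIPR recorded Ca2+ fluorescence over 5 min after agonist addition. Responses were normalized to 100 µM nicotine (100%) and unloaded cells (0%), and EC50 and intrinsic activity were derived from concentration-response curves.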
# IMR-32 [14] = assay: Cholinergic interactions was measured with FLIPR device on IMR-32 cells of human neuroblastoma clonal line, given as effective dose; format: functional, cell-based; outline: as §4
# K177 cell line [15] = assay: Cholinergic interactions was measured with FLIPR device on […] cells and given as EC50.; format: functional, cell-based; conditions: Homo sapiens; outline: as §4
# K177 cell line [16] = assay: Cholinergic interactions was measured with FLIPR device on […] cells and given as Intrinsic activity; format: functional, Homo sapiens; outline: as §4
# Mus musculus [17] = assay: Maximal nontoxic dose of the compound, done on mouse; sc; format: functional; outline: as §1
# Mus musculus [18] = assay: Minimal dose able to induce a statistically significant increase of the pain threshold, done on mouse; sc; format: functional; outline: as §2
# Mus musculus [19] = assay: Licking latency was measured after 15 min treatment (at dose=1 mg/kg) by using mouse hot plate test; format: functional; outline: as §3
# Mus musculus [20] = assay: Licking latency was measured after 30 min treatment (at dose=5 mg/kg) by using mouse hot plate test; format: functional; outline: as §3
# Mus musculus [21] = assay: Licking latency was measured after 45 min treatment (at dose=1 mg/kg) by using mouse hot plate test; format: functional; outline: as §3
# Mus musculus [22] = assay: Licking latency was measured after 45 min treatment (at dose=20 mg/kg) by using mouse hot plate test; format: functional; outline: as §3
# Mus musculus [23] = assay: Licking latency was measured before treatment (at dose=1 mg/kg) by using mouse hot plate test; format: functional; outline: as §3
# Mus musculus [24] = assay: Licking latency was measured before treatment (at dose=20 mg/kg) by using mouse hot plate test; format: functional; outline: as §3
# Mus musculus [25] = assay: Licking latency was measured before treatment (at dose=5 mg/kg) by using mouse hot plate test; format: functional
# Outline: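 Male Swiss-Webster mice (22-28 g), 23 ± 1 °C, 12-h light/dark cycle. Hot plate at 52.5 ± 0.1 °C. Mice with pre-drug licking latency below 12 s or over 18 s were rejected. Cutoff 45 s. Compound given sc; latency read before dosing and at 15, 30 and 45 min. 5-12 mice per test.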
# Mus musculus [26] = assay: Licking latency was measured after 15 min treatment (at dose=5 mg/kg) by using mouse hot plate test; format: functional; outline: as §3
# Mus musculus [27] = assay: Licking latency was measured after 30 min treatment (at dose=1 mg/kg) by using mouse hot plate test; format: functional; outline: as §3
# Mus musculus [28] = assay: Licking latency was measured after 30 min treatment (at dose=20 mg/kg) by using mouse hot plate test; format: functional; outline: as §3
# [29] = biological target: Neuronal acetylcholine receptor; alpha4/beta2 (Rattus norvegicus, UniProt P09483+P12390); assay: Cholinergic interactions was measured as displaced [3H][…] from Nicotinic acetylcholine receptor alpha4-beta2 in rat brain membranes; format: cell membranes
# Neuronal acetylcholine receptor; alpha4/beta2, sequence (P09483 whole entry): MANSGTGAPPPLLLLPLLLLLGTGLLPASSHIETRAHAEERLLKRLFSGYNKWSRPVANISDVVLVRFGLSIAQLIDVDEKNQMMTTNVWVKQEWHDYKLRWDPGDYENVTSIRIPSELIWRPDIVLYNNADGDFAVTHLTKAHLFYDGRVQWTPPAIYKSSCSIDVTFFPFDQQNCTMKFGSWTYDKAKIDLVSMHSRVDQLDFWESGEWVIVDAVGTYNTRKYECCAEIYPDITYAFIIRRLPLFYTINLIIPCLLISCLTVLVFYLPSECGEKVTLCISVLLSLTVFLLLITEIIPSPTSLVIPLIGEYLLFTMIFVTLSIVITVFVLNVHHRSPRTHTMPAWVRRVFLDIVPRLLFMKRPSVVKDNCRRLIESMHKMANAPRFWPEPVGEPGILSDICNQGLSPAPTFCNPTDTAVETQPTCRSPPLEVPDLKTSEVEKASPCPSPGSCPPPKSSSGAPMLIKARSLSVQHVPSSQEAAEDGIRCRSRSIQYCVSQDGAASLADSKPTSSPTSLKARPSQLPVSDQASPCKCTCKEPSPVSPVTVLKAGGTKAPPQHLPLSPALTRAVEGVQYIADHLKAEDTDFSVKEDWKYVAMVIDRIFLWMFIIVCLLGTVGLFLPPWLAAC
# Neuronal acetylcholine receptor; alpha4/beta2, sequence (P12390 whole entry): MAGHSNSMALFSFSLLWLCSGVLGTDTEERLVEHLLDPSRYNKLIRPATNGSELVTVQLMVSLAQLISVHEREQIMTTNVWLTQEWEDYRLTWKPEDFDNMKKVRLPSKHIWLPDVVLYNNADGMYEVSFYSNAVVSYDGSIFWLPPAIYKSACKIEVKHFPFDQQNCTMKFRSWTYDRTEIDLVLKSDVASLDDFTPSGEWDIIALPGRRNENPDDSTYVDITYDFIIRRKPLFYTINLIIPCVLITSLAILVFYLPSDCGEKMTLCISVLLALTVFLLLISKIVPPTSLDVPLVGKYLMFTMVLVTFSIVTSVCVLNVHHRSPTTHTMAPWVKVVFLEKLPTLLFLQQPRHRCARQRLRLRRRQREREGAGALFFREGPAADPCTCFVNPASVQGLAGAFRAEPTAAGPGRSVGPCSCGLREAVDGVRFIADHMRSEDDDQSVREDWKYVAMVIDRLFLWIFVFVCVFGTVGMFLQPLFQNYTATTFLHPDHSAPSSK
# Outline: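 Rat cerebral cortical membranes were washed and resuspended in Tris-HCl 50 mM buffer, pH 7.4, then spun at 45000g. Samples held 150-200 µg protein and 0.7 nM [3H]-(-)-cytisine with varying modulator concentrations. Incubation was 75 min at 4 °C in triplicate. Nonspecific binding was defined with 10 µM (-)-nicotine.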
# TE-671 [30] = assay: Cholinergic interactions was measured with FLIPR device on TE671 cells and given as Intrinsic activity; format: functional, Homo sapiens; outline: as §4
# TE-671 [31] = assay: Cholinergic interactions was measured with FLIPR device on TE671 cells and given as Effective dose; format: functional, cell-based; conditions: Homo sapiens; outline: as §4
# Mus musculus [32] = assay: Licking latency was measured after 45 min treatment (at dose=5 mg/kg) by using mouse hot plate test; format: functional; outline: as §3
# Mus musculus [33] = assay: Licking latency was measured after 15 min treatment (at dose=25 mg/kg) by using mouse hot plate test; format: functional; outline: as §3
# Mus musculus [34] = assay: Licking latency was measured after 15 min treatment (at dose=15 mg/kg) by using mouse hot plate test; format: functional; outline: as §3
# Mus musculus [35] = assay: Licking latency was measured after 45 min treatment (at dose=15 mg/kg) by using mouse hot plate test; format: functional; outline: as §3
# Mus musculus [36] = assay: Licking latency was measured after 45 min treatment (at dose=25 mg/kg) by using mouse hot plate test; format: functional; outline: as §3
# Mus musculus [37] = assay: Licking latency was measured before treatment (at dose=15 mg/kg) by using mouse hot plate test; format: functional; outline: as §3
# Mus musculus [38] = assay: Licking latency was measured after 30 min treatment (at dose=15 mg/kg) by using mouse hot plate test; format: functional; outline: as §3
# Mus musculus [39] = assay: Licking latency was measured after 30 min treatment (at dose=25 mg/kg) by using mouse hot plate test; format: functional; outline: as §3
# Mus musculus [40] = assay: 15.5 Licking latency was measured after 15 min treatment (at dose=5 mg/kg) by using mouse hot plate test; format: functional; outline: as §3
Structure (SMILES),MNTD (Mus musculus [1]) [mg/kg],MAD (Mus musculus [2]) [mg/kg],Licking latency (Mus musculus [4]) [s],Licking latency (Mus musculus [5]) [s],Licking latency (Mus musculus [7]) [s],Licking latency (Mus musculus [8]) [s],Licking latency (Mus musculus [9]) [s],Analgesic efficacy compared to epibatidine (Mus musculus [11]) [%],Analgesic efficacy compared to morphine (Mus musculus [12]) [%],Licking latency (Mus musculus [20]) [s],Licking latency (Mus musculus [25]) [s],Licking latency (Mus musculus [32]) [s],also measured
CCN1C2CCC1CN(c1ccc(Cl)nn1)C2,20,10,19.3,16.4,13.2,14.3,18.4,74,61,–,–,–,Licking latency (Mus musculus [3]): 26 s; Licking latency (Mus musculus [6]): 20.8 s; Licking latency (Mus musculus [10]): 20.5 s
Clc1ccc(N2CC3CCC(C2)N3)nn1,–,–,32.3,–,14.2,–,38.3,–,–,28.5,13.7,26.5,Intrinsic activity (IMR-32 [13]): 122.6%; EC50 (IMR-32 [14]): 12.2 µM; EC50 (K177 cell line [15]): 24 µM; Intrinsic activity (K177 cell line [16]): 164%; MNTD (Mus musculus [17]): 30 mg/kg; MAD (Mus musculus [18]): 1 mg/kg; Licking latency (Mus musculus [19]): 21.5 s; Licking latency (Mus musculus [21]): 21.5 s; Licking latency (Mus musculus [22]): 33.8 s; Licking latency (Mus musculus [23]): 13.5 s; Licking latency (Mus musculus [24]): 14.3 s; Licking latency (Mus musculus [26]): 27.8 s; Licking latency (Mus musculus [27]): 25.6 s; Licking latency (Mus musculus [28]): 39.8 s; Efficacy (Mus musculus [11]): 167%; Efficacy (Mus musculus [12]): 136%; Ki [29]: 4.1 µM; Intrinsic activity (TE-671 [30]): 9.6%; EC50 (TE-671 [31]): > 1000 µM
Clc1cccc(N2CC3CCC(C2)N3)n1,30,15,–,–,–,14.6,–,142,116,–,–,–,Licking latency (Mus musculus [33]): 31.9 s; Licking latency (Mus musculus [34]): 23.6 s; Licking latency (Mus musculus [35]): 22 s; Licking latency (Mus musculus [36]): 34.2 s; Licking latency (Mus musculus [37]): 13.5 s; Licking latency (Mus musculus [38]): 22.1 s; Licking latency (Mus musculus [39]): 37 s
Clc1cncc(N2CC3CCC(C2)N3)n1,15,5,24.6,22.3,13.6,–,22.5,70,57,15.5,15.1,15.7,Licking latency (Mus musculus [40]): 19.7 s
